# ChEMBL document CHEMBL1129331, “Synthesis and physicochemical, biological, and pharmacological properties of new bile acids amidated with cyclic amino acids” (J Med Chem, 1996)
# Experiments:
# Rattus norvegicus [1] = assay: Secretion of Bile acids in Bile Fistula rats after the iv administration of compound, expressed as the residual secretion rate; type: ADME, organism-based; conditions: in vivo
# Outline: (§1)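 Male Sprague-Dawley rats (300-330 g), urethane-anesthetized, bile duct cannulated. After 1 h baseline, sodium salt infused via femoral vein at 10 μmol/min/kg for 1 h; bile collected at 15-min intervals for 3 h. Flow measured gravimetrically; bile acids, cholesterol and phospholipid measured enzymatically. Smax and Tmax read from secretion-time plots; Rs is the rate at hour 3. Mean ± SD, n=6.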
# Rattus norvegicus [2] = assay: Secretion of cholesterol in Bile Fistula rats after the iv administration of compound, expressed as the residual secretion rate; type: ADME, organism-based; conditions: in vivo; outline: as §1
# Rattus norvegicus [3] = assay: Secretion of phospholipid in Bile Fistula rats after the iv administration of compound, expressed as the residual secretion rate; type: ADME, organism-based; conditions: in vivo
# Outline: (§2)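 Anaesthetised (ethyl carbamate) male Sprague-Dawley rats, 300-330 g, bile duct cannulated; after 1 h baseline, bile acid sodium salts infused via femoral vein at 10 μmol/min/kg for 1 h. Bile collected 3 h at 15 min intervals; flow gravimetric; BA, cholesterol, phospholipid by enzymatic assays. Smax, Tmax from secretion-vs-time plots; Rs = rate at third hour. n=6, mean ± SD.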
# [4] = Water solubility was determined; type: ADME; conditions: read-out: WS
# Outline: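 Protonated form; measured on saturated solutions at pH 1.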
# Rattus norvegicus [5] = assay: Alkaline phosphatase in Bile Fistula rats after iv coinfusion of TCDCA and compound.; type: ADME, organism-based; conditions: in vivo
# Outline: (§3)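 Bile fistula Sprague-Dawley rats (200-250 g). TCDCA and test bile acid given as sodium salts, coinfused via jugular vein, each at 8 μmol/min/kg for 1 h. Bile collected at 30-min intervals for 3 h. Calcium, ALP and LDH in bile measured enzymatically; bile acid composition by HPLC (65% methanol, 15 mM ammonium acetate, pH 5.4). Mean ± SD.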
# Rattus norvegicus [6] = assay: Lactate dehydrogenase in Bile Fistula rats after iv coinfusion of TCDCA and compound.; type: ADME, organism-based; conditions: in vivo; outline: as §3
# [7] = Critical Micellar concentration was determined; type: ADME
# Outline: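 Measured in water from surface tension, using the maximum bubble-pressure method.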
# Rattus norvegicus [8] = assay: Bile flow in Bile Fistula rats after iv coinfusion of TCDCA and compound.; type: ADME, organism-based; conditions: in vivo; outline: as §3
# Rattus norvegicus [9] = assay: Calcium output in Bile Fistula rats after iv coinfusion of TCDCA and compound.; type: ADME, organism-based; conditions: in vivo; outline: as §3
# Rattus norvegicus [10] = assay: Maximum biliary secretion rate of TCDCA after iv coinfusion in Bile fistula rats.; type: ADME, organism-based; conditions: in vivo; outline: as §3
# Rattus norvegicus [11] = assay: Maximum biliary secretion rate of bile acids after iv coinfusion in Bile fistula rats.; type: ADME, organism-based; conditions: in vivo; outline: as §3
# Rattus norvegicus [12] = assay: Secretion of Bile acids in Bile Fistula rats after the iv administration of compound, expressed as the maximum secretion rate; type: ADME, organism-based; conditions: in vivo; outline: as §2
# Rattus norvegicus [13] = assay: Secretion of Bile in Bile Fistula rats after the iv administration of compound, expressed as the maximum secretion rate; type: ADME, organism-based; conditions: in vivo; outline: as §1
# Rattus norvegicus [14] = assay: Secretion of cholesterol in Bile Fistula rats after the iv administration of compound, expressed as the maximum secretion rate; type: ADME, organism-based; conditions: in vivo; outline: as §2
# Rattus norvegicus [15] = assay: Secretion of phospholipid in Bile Fistula rats after the iv administration of compound, expressed as the maximum secretion rate; type: ADME, organism-based; conditions: in vivo; outline: as §2
# [16] = Relative lipophilicity was determined; type: physicochemical; conditions: C-18 reverse phase HPLC
# Outline: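 C-18 reverse-phase HPLC run isocratically at 0.9 mL/min. Mobile phase 65% (v/v) aqueous methanol with 2 mM ammonium acetate, pH 7, so that all bile acids are fully ionized.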
# cholylglycine hydrolase = assay: (§4) The compound was incubated with cholylglycine hydrolase and tested for determining the stability towards C-24 Deamination; type: ADME; conditions: cholylglycine hydrolase
# [17] = The compound was incubated with human stools and tested for determining the stability towards 7-dehydroxylation; type: ADME, organism-based
# Outline: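 Homogenized fresh human stool (500 mg) in 5 mL chopped meat-glucose medium; bile acid added at 0.05 mM final; 37 °C. Sampled at 0–72 h and stopped with 30% KOH. Bile acids recovered by C-18 solid-phase extraction, then analyzed by TLC and by HPLC with 75% methanol/15 mM ammonium acetate, pH 5.4.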
# [18] = Partition coefficient (logP); type: physicochemical; conditions: octanol/water
# Outline: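 Octanol/water partition coefficient of the protonated species, calculated rather than measured.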
# [19] = Acidity constant was determined; type: ADME
# [20] = Critical micellar pH was determined
# Outline: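 20 mL of 50 mM bile salt solution titrated with 0.1 M HCl. CMpH is taken as the pH at which precipitate of the protonated form is first seen by turbidity at 500 nm. Confirmed by back-titration with 0.1 M NaOH until the suspension clears.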
# Rattus norvegicus [21] = assay: Secretion of Bile in Bile Fistula rats after the iv administration of compound, expressed as the residual secretion rate; type: ADME, organism-based; conditions: in vivo; outline: as §2
# [22] = as §4; type: ADME
smiles,measurement,setting,value
CC(CCC(=O)NCC(=O)O)C1CC[C@H]2[C@@H]3[C@H](O)CC4C[C@H](O)CCC4(C)[C@H]3CCC12C (stereo partly drawn),Rs,Rattus norvegicus [1],0.8 µM/min/kg
same,Rs,Rattus norvegicus [2],18 nM/min/kg
same,Rs,Rattus norvegicus [3],0.1 µM/min/kg
same,solubility,[4],8 µM
same,[ALP]max,Rattus norvegicus [5],150 IU/L
same,[LDH]max,Rattus norvegicus [6],37 UI l-1
same,CMC,[7],12 mM
same,Smax,Rattus norvegicus [8],3.78 mL/h/kg
same,Smax,Rattus norvegicus [9],0.22 µM/min/kg
same,Smax,Rattus norvegicus [10],3.13 µM/min/kg
same,Smax,Rattus norvegicus [11],3.33 µM/min/kg
same,Smax,Rattus norvegicus [12],6.1 µM/min/kg
same,Smax,Rattus norvegicus [13],4.62 mL/h/kg
same,Smax,Rattus norvegicus [14],51 nM/min/kg
same,Smax,Rattus norvegicus [15],0.23 µM/min/kg
same,rK,[16],0.85
same,half-life,cholylglycine hydrolase,4 h
same,half-life,[17],2 h
same,logP,[18],3.53
same,pKa,[19],3.9
same,CMpH,[20],7.1
same,Rs,Rattus norvegicus [21],2.7 mL/h/kg
C[C@H](CCC(=O)NCCS(=O)(=O)O)[C@H]1CC[C@H]2[C@@H]3C[C@H](O)C4C[C@H](O)CC[C@]4(C)[C@H]3CC[C@]12C (stereo in doubt; form 1),T1/2,[22],4 h
